Data set [1] relates to SH-SY5Y. Briefly: Neuroprotective activity against MPP+-induced human SH-SY5Y cell death assessed as cell viability at 10 uM pretreated for 2 hrs prior to MPP+ induction by MTT assay relative to control. It counts as functional. Conditions: read-out: Activity. In outline:
(§1)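 SH-SY5Y cells in DMEM with 10% FBS and penicillin/streptomycin at 37 °C, 5% CO2. Detached with 1 mM EGTA in PBS for 15 min, seeded at 1 × 10^4 cells/well, grown 24 h. Pretreated 2 h with compound (3, 10, 30 μM), then MPP+ medium. MTT (0.5 mg/mL final) added for 4 h; formazan read at 490 nm. Viability expressed against vehicle control (100). Triplicates, mean ± SEM, ANOVA/Student–Newman–Keuls.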
For orientation: Formazan colour is commonly taken as a measure of viable cells.

The subject of data set [2] is SH-SY5Y. Briefly: Neuroprotective activity against MPP+-induced human SH-SY5Y cell death assessed as cell viability at 3 uM pretreated for 2 hrs prior to MPP+ induction by MTT assay relative to control. The class given is functional. The note with it: read-out: Activity. The procedure, abridged: as §1
The subject of data set [3] is SH-SY5Y. In words: Neuroprotective activity against MPP+-induced human SH-SY5Y cell death assessed as cell viability at 30 uM pretreated for 2 hrs prior to MPP+ induction by MTT assay relative to control. It counts as functional. The note with it: read-out: Activity. The procedure, abridged:
as §1

Data set [4] relates to SH-SY5Y. Briefly: Cytotoxicity against human SH-SY5Y cells assessed as cell viability at 3 to 30 uM by MTT assay. The class given is cell-based.

SMILES strings stand for the structures.

On to `C=C(C)[C@H]1C=C[C@@H](OC(=O)c2ccccc2)[C@@]23CO[C@@](C)([C@H](OC(C)=O)[C@@]4(OC(C)=O)C[C@H](C)[C@H](OC(=O)CC)[C@@H]4[C@@H]2OC(C)=O)[C@H]13`, for which the viability at 10 µM in the data set on SH-SY5Y [1] was 86.5%. In addition, the viability at 3 µM with SH-SY5Y [2] worked out at 78.1%. In addition, the viability at 30 µM in the data set with SH-SY5Y [3] amounted to 94.2%.

In the case of `C=C(C)[C@H]1C=C[C@@H](OC(=O)c2ccccc2)[C@@]23CO[C@@](C)([C@H](OC(=O)c4cccnc4)[C@@]4(OC(C)=O)C[C@H](C)[C@H](OC(=O)CC)[C@@H]4[C@@H]2OC(C)=O)[C@H]13`, the Activity entry in the data set on SH-SY5Y [4] was “Non-toxic”. Further, the viability at 10 µM in the data set on SH-SY5Y [1] came out at 87.4%. Also, in the data set with SH-SY5Y [2], the viability at 3 µM was 77.7%. Moreover, the viability at 30 µM in the data set with SH-SY5Y [3] turned out to be 96.5%.

With `CCC/C=C/C=C/C=C\CO[C@@H]1[C@@H](C)[C@]2(O)[C@@H]3C=C(C)C(=O)[C@H]3CC(CO)=C[C@H]2[C@@H]2C(C)(C)[C@]12OC(=O)C(C)C`, the viability at 10 µM with SH-SY5Y [1] worked out at 77.3%. For the same compound, the viability at 3 µM in the data set on SH-SY5Y [2] worked out at 69.6%. In addition, the viability at 30 µM in the data set on SH-SY5Y [3] was 84.1%.

On to `CCC(=O)O[C@@H]1[C@@H]2[C@@H](OC(=O)c3ccccc3)[C@@]3(COC(C)=O)[C@@H]([C@@H]4[C@H](C[C@H]3OC(C)=O)C4(C)C)[C@](C)(OC(C)=O)C(=O)[C@@]2(O)C[C@@H]1C`, for which the viability at 10 µM in the data set on SH-SY5Y [1] is 70.3%. Also, the viability at 3 µM in the data set with SH-SY5Y [2] was 61.5%. Further, in the data set on SH-SY5Y [3], the viability at 30 µM came out at 78.5%.

As for `CCC(=O)O[C@@H]1[C@@H]2[C@@H](OC(C)=O)[C@@]34CO[C@@](C)([C@@H](OC(=O)C(C)C)[C@@]2(OC(C)=O)C[C@@]1(C)OC(=O)C(C)C)[C@@H]3[C@@H](C(C)(C)OC(C)=O)C=C[C@H]4OC(C)=O` (relative stereo) [EUPHORBIAPROLIFERIN A], the viability at 10 µM in the data set with SH-SY5Y [1] worked out at 83.5%. For the same compound, the viability at 3 µM in the data set on SH-SY5Y [2] is 75.1%. For the same compound, the viability at 30 µM with SH-SY5Y [3] is 92.7%.

`CCCC(=O)O[C@@H]1[C@@H]2[C@@H](OC(C)=O)[C@@]34CO[C@@](C)([C@@H](OC(=O)c5ccccc5)[C@@]2(OC(C)=O)C[C@@]1(C)OC(=O)c1ccccc1)[C@@H]3[C@@H](C(C)(C)OC(C)=O)C=C[C@H]4OC(C)=O` (relative stereo) [EUPHORBIAPROLIFERIN B]: in the data set on SH-SY5Y [4], the Activity entry is recorded as “Non-toxic”. Also, in the data set with SH-SY5Y [1], the viability at 10 µM is 93.2%. Also, the viability at 3 µM in the data set with SH-SY5Y [2] came out at 74.8%. Besides, the viability at 30 µM with SH-SY5Y [3] came out at 109%.

Turning to `CC(=O)O[C@@H]1[C@H]2[C@@H](OC(=O)C(C)C)[C@@H](C)C[C@]2(OC(C)=O)[C@@H](OC(C)=O)[C@]2(C)OC[C@]13C(=O)C=C[C@H](C(C)(C)OC(C)=O)[C@@H]23` [EUPHORBIAPROLIFERIN C], the viability at 10 µM in the data set on SH-SY5Y [1] amounted to 75.4%. For the same compound, the viability at 3 µM in the data set on SH-SY5Y [2] was 68.3%. In addition, in the data set on SH-SY5Y [3], the viability at 30 µM came to 81.3%.

Take `CCC(=O)O[C@@H]1[C@@H]2[C@@H](OC(C)=O)[C@@]34CO[C@@](C)([C@H](OC(=O)c5ccccc5)[C@@]2(OC(C)=O)C[C@@H]1C)[C@@H]3[C@@H](C(C)(C)OC(C)=O)C=CC4=O` [EUPHORBIAPROLIFERIN D]: in the data set with SH-SY5Y [1], the viability at 10 µM is 71.3%. Moreover, in the data set on SH-SY5Y [2], the viability at 3 µM turned out to be 68.7%. Further, the viability at 30 µM with SH-SY5Y [3] was determined as 88.6%.

Take `CC(=O)O[C@@H]1[C@@H]2[C@@H](OC(C)=O)[C@@]34CO[C@@](C)([C@H](OC(=O)c5ccccc5)[C@@]2(O)C[C@@H]1C)[C@@H]3[C@@H]1[C@@H](C[C@]1(C)OC(C)=O)[C@@H](OC(=O)c1ccccc1)C4=O` [EUPHORBIAPROLIFERIN E]: the viability at 10 µM in the data set with SH-SY5Y [1] was 76%. The viability at 3 µM in the data set with SH-SY5Y [2] stood at 67.1%. In addition, the viability at 30 µM with SH-SY5Y [3] stood at 82.1%.

As for `C=C(C)[C@H]1C=C[C@@H](OC(C)=O)[C@@]23CO[C@@](C)([C@H](OC(=O)c4ccccc4)[C@@]4(OC(C)=O)C[C@H](C)[C@H](OC(=O)CC)[C@@H]4[C@H]2OC(C)=O)[C@H]13` [EUPHORBIAPROLIFERIN F], the viability at 10 µM in the data set with SH-SY5Y [1] is 87.1%. Besides, the viability at 3 µM in the data set with SH-SY5Y [2] was 74.5%. Further, the viability at 30 µM in the data set with SH-SY5Y [3] came to 93.5%.

Turning to `C=C(C)[C@H]1C=C[C@@H](OC(C)=O)[C@@]23CO[C@@](C)([C@H](OC(C)=O)[C@@]4(OC(C)=O)C[C@H](C)[C@H](OC(=O)CC)[C@@H]4[C@H]2OC(C)=O)[C@H]13` [EUPHORBIAPROLIFERIN G], in the data set with SH-SY5Y [1], the viability at 10 µM is 78.3%. The viability at 3 µM in the data set with SH-SY5Y [2] is 65.6%. Moreover, the viability at 30 µM in the data set on SH-SY5Y [3] was determined as 88.7%.

Take `C=C(C)[C@H]1C=C[C@@H](OC(=O)c2ccccc2)[C@@]23CO[C@@](C)([C@H](OC(=O)c4ccccc4)[C@@]4(OC(C)=O)C[C@H](C)[C@H](OC(C)=O)[C@@H]4[C@H]2OC(C)=O)[C@H]13` [EUPHORBIAPROLIFERIN H]: in the data set with SH-SY5Y [4], the Activity result is listed as “Non-toxic”. Also, the viability at 10 µM in the data set on SH-SY5Y [1] was 89.8%. In addition, in the data set on SH-SY5Y [2], the viability at 3 µM worked out at 83.6%. In addition, the viability at 30 µM in the data set with SH-SY5Y [3] came out at 99.4%.

On to `CCC(=O)O[C@@H]1[C@@H]2[C@@H](OC(C)=O)[C@@]34CO[C@@](C)([C@@H](OC(=O)c5ccccc5)[C@@]2(OC(C)=O)C[C@@H]1C)[C@@H]3[C@@H]1[C@H](C[C@H]4OC(C)=O)C1(C)C` [EUPHORBIAPROLIFERIN I], for which the Activity entry in the data set with SH-SY5Y [4] was “Non-toxic”. Besides, the viability at 10 µM in the data set with SH-SY5Y [1] is 88.9%. In addition, the viability at 3 µM with SH-SY5Y [2] stood at 84.8%. In the data set on SH-SY5Y [3], the viability at 30 µM turned out to be 101%.

On to `CCCC(=O)O[C@@H]1[C@@H]2[C@@H](OC(C)=O)[C@@]34CO[C@@](C)([C@@H](OC(=O)c5ccccc5)[C@@]2(OC(C)=O)C[C@@H]1C)[C@@H]3[C@@H]1[C@H](C[C@H]4OC(C)=O)C1(C)C` [EUPHORBIAPROLIFERIN J], for which the Activity result in the data set with SH-SY5Y [4] is “Non-toxic”. Moreover, the viability at 10 µM in the data set with SH-SY5Y [1] was determined as 89.2%. Also, in the data set on SH-SY5Y [2], the viability at 3 µM is 79.8%. Besides, the viability at 30 µM in the data set with SH-SY5Y [3] was determined as 104%.

On to `CCC(=O)O[C@@H]1[C@@H]2[C@@H](OC(C)=O)[C@@]34CO[C@@](C)([C@@H](OC(=O)c5ccccc5)[C@@]2(OC(C)=O)C[C@@]1(C)OC(C)=O)[C@@H]3[C@@H](C(C)(C)OC(C)=O)C=C[C@H]4OC(C)=O` [EUPHORPROLITHERIN B], for which the viability at 10 µM in the data set on SH-SY5Y [1] came out at 81.7%. Also, the viability at 3 µM in the data set with SH-SY5Y [2] was determined as 70.3%. For the same compound, the viability at 30 µM in the data set with SH-SY5Y [3] is 92.2%.

As for `C=C(C)[C@H]1C=C[C@@H](OC(=O)c2ccccc2)[C@@]23CO[C@@](C)([C@@H](OC(=O)c4ccccc4)[C@@]4(OC(C)=O)C[C@H](C)[C@H](OC(=O)CC)[C@@H]4[C@H]2OC(C)=O)[C@H]13` [EUPHORPROLITHERIN C], in the data set on SH-SY5Y [4], the Activity result is recorded as “Non-toxic”. For the same compound, the viability at 10 µM in the data set on SH-SY5Y [1] amounted to 91.5%. Also, in the data set on SH-SY5Y [2], the viability at 3 µM is 75.5%. Further, in the data set on SH-SY5Y [3], the viability at 30 µM worked out at 103%.

In the case of `Nc1nc2c(ncn2[C@@H]2O[C@H](CO)[C@@H](O)[C@H]2O)c(=O)[nH]1` [GUANOSINE], in the data set on SH-SY5Y [1], the viability at 10 µM worked out at 77.3%. Further, the viability at 3 µM with SH-SY5Y [2] amounted to 68.1%. Also, in the data set on SH-SY5Y [3], the viability at 30 µM amounted to 87.3%.

In the case of `CCC(=O)O[C@@H]1[C@@H]2[C@@H](OC(C)=O)[C@@]34CO[C@@](C)([C@@H](OC(=O)c5ccccc5)[C@@]2(OC(C)=O)C[C@@]1(C)OC(=O)C(C)C)[C@@H]3[C@@H](C(C)(C)OC(C)=O)C=C[C@H]4OC(C)=O` [PROLIFERIN A], the Activity result with SH-SY5Y [4] is “Non-toxic”. The viability at 10 µM in the data set on SH-SY5Y [1] was found to be 85.2%. In addition, the viability at 3 µM in the data set on SH-SY5Y [2] was determined as 74.4%. Moreover, the viability at 30 µM with SH-SY5Y [3] turned out to be 97.8%.

For the compound `CCC(=O)O[C@@H]1[C@@H]2[C@@H](OC(C)=O)[C@@]34CO[C@@](C)([C@@H](OC(=O)c5ccccc5)[C@@]2(OC(C)=O)C[C@@]1(C)OC(=O)c1ccccc1)[C@@H]3[C@@H](C(C)(C)OC(C)=O)C=C[C@H]4OC(C)=O` [PROLIFERIN B], the Activity result in the data set with SH-SY5Y [4] was “Non-toxic”. Besides, the viability at 10 µM with SH-SY5Y [1] came to 95.4%. For the same compound, the viability at 3 µM with SH-SY5Y [2] is 82.1%. The viability at 30 µM in the data set on SH-SY5Y [3] is 112%.

`CCC(=O)O[C@@H]1[C@@H]2[C@@H](OC(C)=O)[C@@]34CO[C@@](C)([C@@H](OC(=O)c5ccccc5)[C@@]2(OC(C)=O)C[C@@H]1C)[C@@H]3[C@@H](C(C)(C)OC(C)=O)C=C[C@H]4OC(C)=O` [PROLIFERIN C]: the Activity entry in the data set with SH-SY5Y [4] is listed as “Non-toxic”. The viability at 10 µM in the data set with SH-SY5Y [1] stood at 84.5%. For the same compound, in the data set on SH-SY5Y [2], the viability at 3 µM came out at 76.7%. In the data set with SH-SY5Y [3], the viability at 30 µM was found to be 95.1%.

These data come from ChEMBL document CHEMBL1926532, “Bioactive myrsinol diterpenoids from the roots of Euphorbia prolifera” (J Nat Prod, 2011).
